The record followed here is PMC2728397 (The Journal of Cell Biology, 2009).

The subject of one experiment is thymocytes (Bim level). Kind of experiment: Bim expression in thymocytes. The format is cell-based, mouse. As to conditions: mutant and WT thymocytes; Western blot. (A western blot detects proteins with antibodies after separation by electrophoresis.)
The test system of the next experiment is Mcl-1. Kind of experiment: Coimmunoprecipitation from thymocyte lysates, Mcl-1. The format is binding, mouse. As to conditions: 1% Triton X-100 buffer, pH 7.4, anti-Bim 3C5. The method in brief:
(§1)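 Thymocytes came from WT and Bim BH3-replacement knockin mice. Cells were lysed in 20 mM Tris pH 7.4, 135 mM NaCl, 1.5 mM MgCl2, 1 mM EGTA, 10% glycerol, 1% Triton X-100 and protease inhibitors. Bim was immunoprecipitated with rat mAb 3C5 (N-terminal epitope, all isoforms and mutants). Partners were shown by SDS-PAGE/Western blot with ECL: hamster mAb 3F11 (Bcl-2), rabbit polyclonals (Bcl-xL, Mcl-1).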

Another experiment relates to Bcl-xL. As to the kind of experiment: Coimmunoprecipitation from thymocyte lysates, Bcl-xL. As to conditions: 1% Triton X-100 buffer, pH 7.4, anti-Bim 3C5. The format is binding, mouse. In outline:
as §1

The subject of a further experiment is Bcl-2. Kind of experiment: Coimmunoprecipitation from thymocyte lysates, Bcl-2. The class given is binding, mouse. As to conditions: 1% Triton X-100 buffer, pH 7.4, anti-Bim 3C5. In outline:
as §1

As to `C[C@H](CCC(=O)O)C[C@H](C)C[C@H](C)C(=O)/C=C(\O)[C@H](C)C[C@H](C)C/C=C/[C@@H](C)[C@@H](O)[C@@H](C)[C@@H](O)C[C@@H]1CC[C@@](C)([C@H]2CC[C@@](C)([C@@H](C)O)O2)O1` [ionomycin], in the experiment on thymocytes (Bim level), the Bim expression entry is “increased Bim expression comparably in both the mutant and WT thymocytes”.

B1: WT Bim: wild-type Bim protein in thymocyte lysates (protein)
chain: MAKQPSDVSSECDREGGQLQPAERPPQLRPGAPTSLQTEPQGNPDGEGDRCPHGSPQGPLAPPASPGPFATRSPLFIFVRRSSLLSRSSSGYFSFDTDRSPAPMSCDKSTQTPSPPCQAFNHYLSAMASIRQSQEEPEDLRPEIRIAQELRRIGDEFNETYTRRVFANDYREAEDHPQMVILQLLRFIFRLVWRRH
On to B1, for which the “coimmunoprecipitation with Mcl-1” value in the experiment with Mcl-1 was “bound all of these prosurvival proteins”. In addition, the “coimmunoprecipitation with Bcl-xL” value in the experiment on Bcl-xL is “bound all of these prosurvival proteins”. Moreover, the “coimmunoprecipitation with Bcl-2” value in the experiment with Bcl-2 is listed as “bound all of these prosurvival proteins”.
